Assay results published in ChEMBL document CHEMBL4138275, “Taccalonolide Microtubule Stabilizers Generated Using Semisynthesis Define the Effects of Mono Acyloxy Moieties at C-7 or C-15 and Disubstitutions at C-7 and C-25” (J Nat Prod, 2018).
The source made the active and inactive calls. The rule behind the calls is not given here.

Assays:
HeLa [1] = assay: Antiproliferative activity against human HeLa cells after 48 hrs by sulforhodamine B assay; assay type: functional, cell-based
Procedure, shortened: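 HeLa cells (STR-validated) grown in BME with 10% FBS and gentamycin, seeded 2500/well, left to adhere overnight, then exposed to compounds for 48 h. Cell density read by sulforhodamine B staining. IC50 is the concentration giving 50% inhibition of cell density versus vehicle, fitted by nonlinear regression. Mean of 3 or 4 experiments, each in triplicate, ±SD.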

HeLa [2] = assay: Induction of microtubule stabilization in human HeLa cells assessed as formation of multiple aberrant mitotic spindle at 5 times IC50 after 18 hrs by indirect immunofluorescence assay; assay type: cell-based
Procedure, shortened: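 HeLa cells treated for 18 h at 5-fold each compound's own antiproliferative IC50, with EtOH as vehicle control. Mitotic and interphase microtubules stained by indirect immunofluorescence with a β-tubulin antibody and viewed by fluorescence microscopy.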

Compound	IC50 (HeLa [1]) [µM]	Activity (HeLa [2])
CC(=O)O[C@H]1[C@H]2[C@H]([C@@H]3[C@@H](O)[C@@H]4[C@H]([C@H](C)C=C5OC(=O)[C@@](C)(OC(=O)CC(C)C)[C@@]54C)[C@@]3(C)[C@H]1OC(C)=O)[C@@H](OC(=O)CC(C)C)C(=O)[C@H]1C[C@@H]3O[C@@H]3[C@H](OC(C)=O)[C@]21C	> 20	
CC(=O)O[C@H]1[C@H]2[C@H]([C@@H]3[C@@H](O)[C@@H]4[C@H]([C@H](C)C=C5OC(=O)[C@@](C)(OC(=O)c6ccc7c(c6)C(=O)c6ccccc6C7=O)[C@@]54C)[C@@]3(C)[C@H]1OC(C)=O)[C@@H](OC(=O)c1ccc3c(c1)C(=O)c1ccccc1C3=O)C(=O)[C@H]1C[C@@H]3O[C@@H]3[C@H](OC(C)=O)[C@]21C	> 20	
CC(=O)O[C@H]1[C@H]2[C@H]([C@@H]3[C@@H](O)[C@@H]4[C@H]([C@H](C)C=C5OC(=O)[C@@](C)(O)[C@@]54C)[C@@]3(C)[C@H]1OC(C)=O)[C@@H](OC(=O)c1ccc3c(c1)C(=O)c1ccccc1C3=O)C(=O)[C@H]1C[C@@H]3O[C@@H]3[C@H](OC(C)=O)[C@]21C	3.4	
CC(=O)O[C@H]1[C@H]2[C@H]([C@@H]3[C@@H](O)[C@@H]4[C@H]([C@H](C)C=C5OC(=O)[C@@](C)(O)[C@@]54C)[C@@]3(C)[C@H]1OC(C)=O)[C@@H](OC(=O)C(C)(C)C)C(=O)[C@H]1C[C@@H]3O[C@@H]3[C@H](OC(C)=O)[C@]21C	10	
CC(=O)O[C@H]1[C@H]2[C@H]([C@@H]3[C@@H](OC(=O)C(C)C)[C@@H]4[C@H]([C@H](C)C=C5OC(=O)[C@@](C)(O)[C@@]54C)[C@@]3(C)[C@H]1OC(C)=O)[C@@H](O)C(=O)[C@H]1C[C@@H]3O[C@@H]3[C@H](OC(C)=O)[C@]21C	> 20	
CC(=O)O[C@H]1[C@H]2[C@H]([C@@H]3[C@@H](OC=O)[C@@H]4[C@H]([C@H](C)C=C5OC(=O)[C@@](C)(O)[C@@]54C)[C@@]3(C)[C@H]1OC(C)=O)[C@@H](O)C(=O)[C@H]1C[C@@H]3O[C@@H]3[C@H](OC(C)=O)[C@]21C	> 20	
CC(=O)O[C@H]1[C@H]2[C@H]([C@@H]3[C@@H](O)[C@@H]4[C@H]([C@H](C)C=C5OC(=O)[C@@](C)(O)[C@@]54C)[C@@]3(C)[C@H]1OC(C)=O)[C@@H](OC(=O)CC(C)C)C(=O)[C@H]1C[C@@H]3O[C@@H]3[C@H](OC(C)=O)[C@]21C	> 20	
CC(=O)O[C@H]1[C@H]2[C@H]([C@@H]3[C@@H](OC(=O)C4CC4)[C@@H]4[C@H]([C@H](C)C=C5OC(=O)[C@@](C)(O)[C@@]54C)[C@@]3(C)[C@H]1OC(C)=O)[C@@H](O)C(=O)[C@H]1C[C@@H]3O[C@@H]3[C@H](OC(C)=O)[C@]21C	> 20	
CC(=O)O[C@@H]1[C@H]2[C@H]3[C@H]([C@H](OC(C)=O)[C@H](OC(C)=O)[C@]2(C)[C@@H]2[C@@H]1[C@]1(C)C(=C[C@H]2C)OC(=O)[C@@]1(C)O)[C@]1(C)[C@H](C[C@@H]2O[C@@H]2[C@@H]1OC(C)=O)C(=O)[C@@H]3O [TACCALONOLIDE A]	5.4	
CC(=O)O[C@H]1[C@H]2[C@H]([C@@H]3[C@@H](O)[C@@H]4[C@H]([C@H](C)C=C5OC(=O)[C@@](C)(OC(=O)C(C)C)[C@@]54C)[C@@]3(C)[C@H]1OC(C)=O)[C@@H](OC(=O)C(C)C)C(=O)[C@H]1C[C@@H]3O[C@@H]3[C@H](OC(C)=O)[C@]21C	> 20	
CC(=O)O[C@H]1[C@H]2[C@H]([C@@H]3[C@@H](O)[C@@H]4[C@H]([C@H](C)C=C5OC(=O)[C@@](C)(O)[C@@]54C)[C@@]3(C)[C@H]1OC(C)=O)[C@@H](OC(=O)C(C)C)C(=O)[C@H]1C[C@@H]3O[C@@H]3[C@H](OC(C)=O)[C@]21C	4.7	
CC(=O)O[C@H]1[C@H]2[C@H]([C@@H]3[C@@H](OC(=O)c4ccc5c(c4)C(=O)c4ccccc4C5=O)[C@@H]4[C@H]([C@H](C)C=C5OC(=O)[C@@](C)(O)[C@@]54C)[C@@]3(C)[C@H]1OC(C)=O)[C@@H](O)C(=O)[C@H]1C[C@@H]3O[C@@H]3[C@H](OC(C)=O)[C@]21C	7.1	
CC(=O)O[C@H]1[C@H]2[C@H]([C@@H]3[C@@H](O)[C@@H]4[C@H]([C@H](C)C=C5OC(=O)[C@@](C)(OC(=O)C6CC6)[C@@]54C)[C@@]3(C)[C@H]1OC(C)=O)[C@@H](OC(=O)C1CC1)C(=O)[C@H]1C[C@@H]3O[C@@H]3[C@H](OC(C)=O)[C@]21C	> 20	

Stronger by IC50 (HeLa [1]), values ahead:

IC50 (HeLa [1]) [µM]	Compound	Activity (HeLa [2])
0.0084	CC(=O)O[C@H]1[C@H]2[C@H]([C@@H]3[C@@H](OC=O)[C@@H]4[C@H]([C@H](C)[C@H]5O[C@]56OC(=O)[C@@](C)(O)[C@]46C)[C@@]3(C)[C@H]1OC(C)=O)[C@@H](O)C(=O)[C@H]1C[C@@H]3O[C@@H]3[C@H](OC(C)=O)[C@]21C	Active
0.022	CC(=O)O[C@H]1[C@H]2[C@H]([C@@H]3[C@@H](O)[C@@H]4[C@H]([C@H](C)[C@H]5O[C@]56OC(=O)[C@@](C)(O)[C@]46C)[C@@]3(C)[C@H]1OC(C)=O)[C@@H](OC(=O)c1ccc3c(c1)C(=O)c1ccccc1C3=O)C(=O)[C@H]1C[C@@H]3O[C@@H]3[C@H](OC(C)=O)[C@]21C	
3	CC(=O)O[C@H]1[C@H]2[C@H]([C@@H]3[C@@H](O)[C@@H]4[C@H]([C@H](C)[C@H]5O[C@]56OC(=O)[C@@](C)(OC(=O)c5ccc7c(c5)C(=O)c5ccccc5C7=O)[C@]46C)[C@@]3(C)[C@H]1OC(C)=O)[C@@H](OC(=O)c1ccc3c(c1)C(=O)c1ccccc1C3=O)C(=O)[C@H]1C[C@@H]3O[C@@H]3[C@H](OC(C)=O)[C@]21C	
1.5	CC(=O)O[C@H]1[C@H]2[C@H]([C@@H]3[C@@H](OC(=O)CC(C)C)[C@@H]4[C@H]([C@H](C)C=C5OC(=O)[C@@](C)(O)[C@@]54C)[C@@]3(C)[C@H]1OC(C)=O)[C@@H](O)C(=O)[C@H]1C[C@@H]3O[C@@H]3[C@H](OC(C)=O)[C@]21C	
2.4	CC(=O)O[C@H]1[C@H]2[C@H]([C@@H]3[C@@H](OC(=O)C(C)(C)C)[C@@H]4[C@H]([C@H](C)C=C5OC(=O)[C@@](C)(O)[C@@]54C)[C@@]3(C)[C@H]1OC(C)=O)[C@@H](O)C(=O)[C@H]1C[C@@H]3O[C@@H]3[C@H](OC(C)=O)[C@]21C	
0.038	CC(=O)O[C@H]1[C@H]2[C@H]([C@@H]3[C@@H](OC(=O)c4ccc5c(c4)C(=O)c4ccccc4C5=O)[C@@H]4[C@H]([C@H](C)[C@H]5O[C@]56OC(=O)[C@@](C)(O)[C@]46C)[C@@]3(C)[C@H]1OC(C)=O)[C@@H](O)C(=O)[C@H]1C[C@@H]3O[C@@H]3[C@H](OC(C)=O)[C@]21C	
